Source: PubChem (Broad Institute)
Rows were chosen to be rich in hits. Some 2.1% of all compounds tested hit in one or more screens of this group.
FN deposition inh: inhibitors of fibronectin matrix deposition, primary screen, AH1F cells, Alexa488-fibronectin fluorescence, plate reader; 350,000 tested, 0.086% active; AID 743247, 2014; inhibition, % at 12.6 µM; AH1F fibroblasts, overnight;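 active means mean inhibition across replicates of 30% or more, regardless of how many single replicates reach that level; inconclusive means mean under 30% yet at least half of replicates reach 30%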;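 further: positive control wells lacked labelled fibronectin entirely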
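test system = AH1F fibroblasts assembling fluorescent fibronectin matrix | quantity = 10000 AH1F cells per well | buffer or medium = DMEM plus 2% serum, read in PBS | doses = single dose, pinned | incubation = 1 h cell attachment, overnight exposure to compound and label | detection = fluorescence at 485 nm excitation, 525 nm emission | read-out basis = inhibition from reduced deposited-fibronectin fluorescence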
ERp5 block: inhibitors of ERp5-driven insulin aggregation, primary screen, biochemical, turbidity, absorbance 650 nm, single point. 90 min. 350,000 tested, 0.05% active. inhibition, % at 9.99 µM. Protein disulfide-isomerase A6 (Homo sapiens), Q15084. AID 651711, 2012;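 active means mean replicate inhibition above about 25%, with every replicate also reaching it, limit read from the data, passing the limit was not always enough; inconclusive means only one of those two criteria met; inactive means neither criterion met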
PDI inh: inhibitors of human PDI, primary screen, biochemical, turbidity, single point, plate reader; inhibition, % at 10 µM; 350,000 tested, 0.052% active; Protein disulfide-isomerase (Homo sapiens), P07237; PDI insulin aggregation turbidity, A650, 90 min; AID 588391, 2011;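 active means mean inhibition across replicates of 30% or more, whatever share of single replicates reach that level; inconclusive means mean inhibition below 30% while every single replicate reaches 30%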
AF4-AF9 inh: inhibitors of AF4 peptide binding to AF9, primary screen, biochemical, AlphaScreen, biotin-AF4 peptide, FLAG-AF9, single point; inhibition, % at 10 µM; 350,000 tested, 0.47% active; AID 651704, 2012;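 active means every replicate reaching a set inhibition limit, whatever the replicate mean, cut at about 25% in these data; inconclusive means mean inhibition reaches that limit but some replicates miss it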;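 further: 0% = plate neutral control median and 100% = total signal loss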
Target sequence (P42568 whole entry, looked up): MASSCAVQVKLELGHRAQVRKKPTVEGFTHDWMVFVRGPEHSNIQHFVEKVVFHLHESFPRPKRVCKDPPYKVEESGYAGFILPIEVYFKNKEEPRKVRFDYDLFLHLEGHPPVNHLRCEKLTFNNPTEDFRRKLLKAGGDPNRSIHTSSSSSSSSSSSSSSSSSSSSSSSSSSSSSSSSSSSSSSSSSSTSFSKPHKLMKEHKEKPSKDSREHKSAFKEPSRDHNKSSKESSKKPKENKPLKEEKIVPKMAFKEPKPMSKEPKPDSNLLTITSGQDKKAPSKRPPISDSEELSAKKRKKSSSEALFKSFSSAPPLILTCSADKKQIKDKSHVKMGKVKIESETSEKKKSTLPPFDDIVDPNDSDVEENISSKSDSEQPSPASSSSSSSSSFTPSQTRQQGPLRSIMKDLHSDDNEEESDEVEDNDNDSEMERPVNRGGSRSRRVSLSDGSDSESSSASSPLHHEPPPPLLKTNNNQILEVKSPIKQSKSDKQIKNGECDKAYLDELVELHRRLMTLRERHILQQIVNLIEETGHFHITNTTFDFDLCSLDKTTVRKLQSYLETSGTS
FGF22 binding: binders of human FGF22 protein, primary screen, FGF22 synaptogenesis inhibitor project, biophysical, thermal shift, single point. recombinant FGF22 thermal shift, SYPRO orange fluorescence; percent of sucrose octasulfate shift, DMSO zero. Fibroblast growth factor 22 (Homo sapiens), Q9HCT0. 340,000 tested, 1.5% active. activity (Tm shift, normalised), % at 9.99 µM;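 active means mean Tm shift, scaled 0 neutral to 100 positive control, at about 1.3% or above, every replicate too, limit read from the data; inconclusive means no clear call, values can overlap the other calls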
ARNT TACC3 PPI: disruptors of ARNT/TACC3 protein interaction, primary screen, biochemical, AlphaScreen, single concentration. AlphaScreen His-ARNT PAS-B/GST-TACC3 binding, luminescence; TACC3 fragment carries E629A point mutation. inhibition, % at 9.99 µM. 390,000 tested, 0.66% active. AID 623870, 2012;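 active means mean inhibition of replicates at least 50% and at least half of replicates each reaching 50%; inconclusive means half or more replicates reach 50% but mean below 50%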;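 further: 0% = complete ARNT plus TACC3 wells and 100% = ARNT alone without TACC3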
Active calls of the source: *; u = inconclusive; x = no result given.

SMILES	FN deposition inh	ERp5 block	PDI inh	AF4-AF9 inh	FGF22 binding	ARNT TACC3 PPI
Cc1ccc(N2CC(O)=C(c3nc4ccccc4c(=O)[nH]3)C2=N)cc1C	-0.4	1.5	-5.6	-0.9	43.0*	26.8
c1ccc(-c2nc(NCCCN3CCOCC3)c3ccccc3n2)cc1	3.0	x	-9.2	x	x	6.3
Cc1ccc(NC(=O)CSc2ccc(-c3ccccn3)nn2)c(C)c1	x	-1.0	0.7	-17.2	0.0	25.9
O=C(NCCNC(=O)c1ccc(-c2cc(Cl)ccc2Cl)o1)c1cnccn1	4.1	-10.7	-1.2	-12.7	43.7*	x
Cc1ccc(C(=O)Nc2nnc(-c3ccco3)o2)cc1C	-2.1	x	-7.5	x	x	21.3
CCS(=O)(=O)Nc1ccc2c(c1)C(=O)N(C)[C@@H]1CC[C@@H](CC(=O)Nc3ccccc3)O[C@@H]1CO2	-23.6	4.0	x	1.4	0.0	-7.3
COc1ccccc1CNC(=O)C[C@H]1CC[C@H]2[C@@H](COC[C@H](O)CN2C(=O)Nc2ccc(F)cc2)O1	-3.5	0.3	x	0.1	-0.1	3.3
C[C@H]1CN([C@@H](C)CO)S(=O)(=O)c2ccc(C#CC(C)(C)O)cc2O[C@@H]1CN(C)Cc1ccc(-c2ccccc2)cc1	19.4	3.9	x	0.5	-0.9	-5.0
Cc1cc(C)cc(NC(=O)CSc2nnc(Cn3c(=O)sc4ccccc43)n2C)c1	3.9	-5.0	x	2.4	43.3*	-6.5
CC1=Nc2cc(C(=O)NCCCOC(C)C)ccc2Sc2ccccc21	-3.7	-1.2	5.4	2.8	43.0*	4.5
NC(N)=NC(N)=Nc1ccc2ccccc2c1	7.8	2.7	0.2	-0.8	43.9*	10.7
COc1cccc(-c2ccc(C3[C@H]4CNC[C@@H]3N4S(=O)(=O)c3cccc(Cl)c3)cc2)c1 (some centres undefined)	-9.1	3.5	x	-6.1	x	x
CO[C@@H]1CC[C@@H]2CCOc3c(C#N)cccc3C(=O)N(C)[C@@H](C)C(=O)N(C)C[C@H]1O2	-1.8	3.1	x	-15.3	0.0	2.9
O=C(C[C@H]1C[C@H]2c3cc(NS(=O)(=O)c4ccc(F)cc4)ccc3O[C@H]2[C@@H](CO)O1)N1CCOCC1	0.3	4.0	x	-0.2	x	0.8
NS(=O)(=O)c1ccccc1	-10.8	0.0	-4.7	-7.4	-0.2	1.1
Cc1ccc(S(=O)(=O)N2CCN(C(=O)c3ccccn3)CC2)cc1	-6.3	-0.2	0.1	-0.8	43.1*	-8.8
CN(C)c1ccc(/C=C/C(=O)c2ccc(O)cc2)cc1	-2.9	3.3	26.8	-11.1	0.9	-28.5
Cc1ccccc1C(=O)Nc1cccc(C(=O)N/N=C/c2cc(Cl)cc([N+](=O)[O-])c2O)c1	7.4	1.0	4.0	4.2	0.2	51.7*
O=C(C[C@@H]1C=C[C@@H](NC(=O)C2CC2)[C@@H](CO)O1)NCCCN1CCOCC1	x	-4.5	x	-11.7	0.7	x
COc1ccc(/C=N/NC(=O)CNc2c(Br)cc(C)cc2Br)c(C(=O)O)c1OC	-4.1	x	-3.6	x	x	-9.9
CCC(=O)N(C)C[C@@H]1Oc2cc(C#CC3CCCC3)ccc2S(=O)(=O)N([C@@H](C)CO)C[C@@H]1C	-9.5	-6.9	x	5.4	-0.3	-7.1
COc1cccc(CNc2ccc3c(c2)ncn3C(C)C)c1OC	1.2	-5.0	15.9	47.9*	0.1	-3.4
CCCN1C[C@@H](C)[C@@H](OC)CN(C)C(=O)c2cc(NC(=O)COC)ccc2OC[C@@H]1C	3.0	x	x	x	x	-9.1
Cc1nc2ccc(NC(=S)NCCCO)cc2nc1C	-2.0	0.0	2.3	-2.8	0.3	10.9
S=C(Nc1ccc2nc(-c3ccccn3)c(-c3ccccn3)nc2c1)N1CCCCC1	x	x	-3.8	x	x	70.2*
SMILES	FN deposition inh	ERp5 block	PDI inh	AF4-AF9 inh	FGF22 binding	ARNT TACC3 PPI
O=C(c1c(O)c2ccccc2oc1=O)C1CCC1	x	x	-6.5	x	x	-2.3
NCCCCCNC(=O)[C@@H]1C[C@@H]2C(=O)N[C@@H](Cc3ccccc3)C(=O)N2[C@@H]1c1ccc(O)cc1	x	-0.5	x	1.0	0.1	-1.1
Cc1cccc(C(=O)Nc2cccc(C(=O)N/N=C/c3ccccn3)c2)c1	-3.1	-0.7	-2.6	-0.5	-0.2	71.4*
CN1/C(=C\C(=O)c2cccnc2)C(C)(C)c2ccccc21	-13.5	-1.4	4.2	0.1	0.6	-5.2
Cc1ccc(/C(O)=C2/C(=O)C(=O)N(CCN3CCOCC3)C2c2cccnc2)cc1 (centres undefined)	4.2	x	0.8	x	x	-7.1
O=C(Nc1ccccc1)SC1CCCCC1	11.8	2.8	-1.4	-0.4	43.1*	9.3
NCC[C@@H]1CC[C@@H](NC(=O)CCN2CCCCC2)[C@H](CO)O1	-2.3	-6.6	x	19.4	0.0	-7.3
C[C@@H]1CN([C@@H](C)CO)S(=O)(=O)c2ccc(C#C[C@@H](C)O)cc2O[C@H]1CN(C)CC1CCCC1	6.4	-2.6	x	-18.5	-0.1	-14.8
C/C(=N\NC(=O)c1cccc(Br)c1)c1ccccn1	1.9	-1.1	2.5	0.9	0.1	45.0*
COc1ccc(S(=O)(=O)N2CCCOC2CNC(=O)C(=O)NCCCn2ccnc2)cc1 (centres undefined)	-5.0	2.4	-8.1	-1.0	44.0*	x
CCCCN(C(=O)COC(=O)c1ccc(C)s1)c1c(N)n(CCC)c(=O)[nH]c1=O	-10.8	-8.5	-1.0	-0.6	0.1	-2.4
O=S(=O)(c1ccccc1)N1N=C(c2ccc(O)cc2)CC1c1ccco1 (centres undefined)	-4.8	11.3	38.2*	-1.7	-0.2	-4.8
CCOC(=O)N1CCN(C(=O)CNC(=O)Cn2cnc3ccccc3c2=O)CC1	-4.4	2.2	-2.5	-1.7	43.5*	x
O=C(COC(=O)CNC(=O)c1ccc(Cl)cc1Cl)NC1CC1	-4.9	4.5	1.5	-5.7	43.0*	-1.9
C[C@@H]1CCCCO[C@@H](CN(C)C(=O)CCC(F)(F)F)[C@H](C)CN([C@@H](C)CO)C(=O)c2cc(NS(=O)(=O)c3ccc(Cl)cc3)ccc2O1	-1.6	63.9*	x	-2.4	-0.7	0.2
